Results: ChEMBL document CHEMBL4342468, “Evolution of a 4-Benzyloxy-benzylamino Chemotype to Provide Efficacious, Potent, and Isoform Selective PPARα Agonists as Leads for Retinal Disorders” (J Med Chem, 2020)

Legend:
[1] = target: T1, Peroxisome proliferator-activated receptor alpha (Homo sapiens, UniProt Q07869)
T1 sequence (Q07869 whole entry): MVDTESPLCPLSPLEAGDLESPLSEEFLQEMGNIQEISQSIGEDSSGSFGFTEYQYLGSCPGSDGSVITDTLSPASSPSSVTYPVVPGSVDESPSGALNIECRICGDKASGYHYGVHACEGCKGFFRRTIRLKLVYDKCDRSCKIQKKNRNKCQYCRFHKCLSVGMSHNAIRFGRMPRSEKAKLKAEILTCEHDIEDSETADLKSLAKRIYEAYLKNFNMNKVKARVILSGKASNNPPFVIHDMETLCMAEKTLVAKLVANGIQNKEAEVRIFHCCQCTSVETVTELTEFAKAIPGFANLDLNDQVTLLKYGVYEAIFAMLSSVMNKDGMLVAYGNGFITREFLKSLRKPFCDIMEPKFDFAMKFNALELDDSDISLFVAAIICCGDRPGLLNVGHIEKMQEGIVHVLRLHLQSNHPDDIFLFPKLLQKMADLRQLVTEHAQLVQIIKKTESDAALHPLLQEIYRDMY

[2] = Stability in human pooled liver microsomes preincubated for 5 mins prior to addition of NADPH-regenerating system and measured up to 60 mins by HPLC-MS/MS analysis; type: ADME, Microsome; conditions: 1 h
Summary of the method: (§1)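 Compound pre-incubated 5 min at 37 °C with pooled liver microsomes in phosphate buffer, pH 7.4. NADPH-generating system then added; samples taken at 0, 15, 30, 45 and 60 min and quenched in acetonitrile/methanol. […] References: propranolol, imipramine, verapamil, terfenadine. Run in duplicate.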

hERG (KCNH2) = hERG (KCNH2) (Homo sapiens, UniProt Q12809); experiment: Inhibition of human ERG stably expressed in CHOK1 cells assessed as tail current amplitude at 10 uM incubated for 5 mins measured after deploarization to +20 mV for 2s followed by 1s pulse to -40 mV with holding potential of -80 mV by Qpatch clamp assay relative to control; type: cell-based; conditions: CHO-K1 cells stably expressing human ERG
hERG (KCNH2), sequence (Q12809 whole entry): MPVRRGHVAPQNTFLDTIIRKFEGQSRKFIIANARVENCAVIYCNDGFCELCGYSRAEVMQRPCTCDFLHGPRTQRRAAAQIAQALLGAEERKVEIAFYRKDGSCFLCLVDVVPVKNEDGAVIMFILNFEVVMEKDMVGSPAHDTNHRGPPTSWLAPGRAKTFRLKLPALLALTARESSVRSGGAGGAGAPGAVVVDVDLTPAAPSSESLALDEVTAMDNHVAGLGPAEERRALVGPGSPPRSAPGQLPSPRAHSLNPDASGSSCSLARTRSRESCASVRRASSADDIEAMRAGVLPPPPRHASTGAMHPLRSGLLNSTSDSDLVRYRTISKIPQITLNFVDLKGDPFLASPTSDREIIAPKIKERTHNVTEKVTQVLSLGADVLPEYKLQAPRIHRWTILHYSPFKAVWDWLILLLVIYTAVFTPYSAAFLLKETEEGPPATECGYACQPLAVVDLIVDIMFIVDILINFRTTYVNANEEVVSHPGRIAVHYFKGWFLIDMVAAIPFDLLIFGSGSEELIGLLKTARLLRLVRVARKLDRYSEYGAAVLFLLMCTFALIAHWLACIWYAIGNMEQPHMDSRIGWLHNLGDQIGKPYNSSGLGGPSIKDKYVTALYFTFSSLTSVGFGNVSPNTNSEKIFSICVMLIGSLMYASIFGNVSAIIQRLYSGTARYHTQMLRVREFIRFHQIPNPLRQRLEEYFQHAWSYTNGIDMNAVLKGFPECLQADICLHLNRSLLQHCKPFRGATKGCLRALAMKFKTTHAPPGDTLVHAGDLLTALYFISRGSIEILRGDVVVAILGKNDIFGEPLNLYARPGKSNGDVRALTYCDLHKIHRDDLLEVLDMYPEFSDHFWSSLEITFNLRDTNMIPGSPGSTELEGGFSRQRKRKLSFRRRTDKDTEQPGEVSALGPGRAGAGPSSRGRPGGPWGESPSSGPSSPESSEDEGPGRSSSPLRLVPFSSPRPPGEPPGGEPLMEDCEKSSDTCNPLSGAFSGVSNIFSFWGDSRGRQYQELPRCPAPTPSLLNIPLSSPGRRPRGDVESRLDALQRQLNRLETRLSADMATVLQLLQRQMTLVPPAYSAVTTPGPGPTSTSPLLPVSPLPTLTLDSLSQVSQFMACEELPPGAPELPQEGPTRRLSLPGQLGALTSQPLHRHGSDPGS
Summary of the method: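 Whole-cell automated patch clamp at room temperature on CHO-K1 cells stably carrying human hERG cDNA. Holding potential -80 mV; tail current evoked by 2 s step to +20 mV then 1 s to -40 mV.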

[3] = Stability in Sprague Dawley rat pooled liver microsomes preincubated for 5 mins prior to addition of NADPH-regenerating system and measured up to 60 mins by HPLC-MS/MS analysis; type: ADME, Microsome; conditions: 1 h
Summary of the method: as §1

[4] = target: T1, Peroxisome proliferator-activated receptor alpha; experiment: Binding affinity to PPARalpha in human MIO-M1 cells assessed as increase in thermal stability preincubated for 3 hrs followed by exposure to 45.5 degree C for 10 mins by CETSA; type: cell-based
Summary of the method: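 Human retinal Müller glial MIO-M1 cells grown in DMEM with 10% FBS. They were then heated at Tagg(75) for 10 min. Lysis used cold PBS with 0.1% Triton X-100 and protease inhibitors, and unstable protein was removed by centrifugation. Soluble PPARα was quantified by anti-PPARα immunoblot, normalized to loading control, and EC50 fitted. Single experiment, duplicate.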

[5] = target: T2, Peroxisome proliferator-activated receptor alpha (Homo sapiens) (UniProt Q07869); experiment: Binding affinity to His tagged PPARalpha LBD (unknown origin) expressed in Escherichia coli Rosetta (DE3) assessed as change in entropy at 25 degree C by isothermal titration calorimetry
T2 sequence (whole entry): T1 sequence (Q07869 whole entry)

[6] = target: T3, Peroxisome proliferator-activated receptor delta (Homo sapiens, UniProt Q03181); experiment: Agonist activity at human PPARdelta expressed in nonhuman mammalian cells assessed as increase in receptor transcriptional activity incubated for 22 to 24 hrs by luciferase reporter gene assay; type: cell-based
T3 sequence (Q03181 whole entry): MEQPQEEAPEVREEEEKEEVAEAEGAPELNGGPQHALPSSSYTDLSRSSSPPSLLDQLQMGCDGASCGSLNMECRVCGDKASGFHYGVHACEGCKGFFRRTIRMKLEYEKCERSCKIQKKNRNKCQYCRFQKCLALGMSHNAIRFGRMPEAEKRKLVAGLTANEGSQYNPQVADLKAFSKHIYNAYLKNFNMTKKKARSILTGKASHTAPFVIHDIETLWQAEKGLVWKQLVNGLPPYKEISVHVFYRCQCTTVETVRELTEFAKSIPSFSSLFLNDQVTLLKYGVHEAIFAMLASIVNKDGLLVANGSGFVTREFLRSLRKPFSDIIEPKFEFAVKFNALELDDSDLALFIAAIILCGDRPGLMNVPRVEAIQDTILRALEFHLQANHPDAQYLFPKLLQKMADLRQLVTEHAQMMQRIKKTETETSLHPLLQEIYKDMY

661W = experiment: Cytotoxicity against mouse 661W cells assessed as cell death at 200 uM incubated for overnight by colorimetric enzyme coupled LDH assay; type: cell-based
[7] = Half life in Sprague Dawley rat pooled liver microsomes preincubated for 5 mins prior to addition of NADPH-regenerating system and measured up to 60 mins by HPLC-MS/MS analysis; type: ADME, Microsome; conditions: 1 h
[8] = target: T4, Peroxisome proliferator-activated receptor gamma (Homo sapiens, UniProt P37231); experiment: Agonist activity at human PPARgamma expressed in nonhuman mammalian cells assessed as increase in receptor transcriptional activity incubated for 22 to 24 hrs by luciferase reporter gene assay; type: cell-based
T4 sequence (P37231 whole entry): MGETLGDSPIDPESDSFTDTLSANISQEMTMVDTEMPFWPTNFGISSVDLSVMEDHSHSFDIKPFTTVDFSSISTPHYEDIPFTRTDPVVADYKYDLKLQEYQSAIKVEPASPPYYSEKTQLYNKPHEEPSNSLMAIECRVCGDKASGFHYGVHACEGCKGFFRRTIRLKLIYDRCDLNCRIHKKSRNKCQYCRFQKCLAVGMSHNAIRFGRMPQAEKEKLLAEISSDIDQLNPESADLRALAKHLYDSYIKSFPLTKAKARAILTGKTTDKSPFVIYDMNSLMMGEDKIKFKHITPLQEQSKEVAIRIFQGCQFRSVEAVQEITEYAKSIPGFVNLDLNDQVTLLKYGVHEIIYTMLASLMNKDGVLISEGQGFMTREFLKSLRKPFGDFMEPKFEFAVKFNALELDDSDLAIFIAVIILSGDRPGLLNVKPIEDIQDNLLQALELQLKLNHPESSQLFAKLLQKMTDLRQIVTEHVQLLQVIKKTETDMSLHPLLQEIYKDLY
Summary of the method: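 Reporter cells (nonhuman mammalian, engineered PPAR receptor with luciferase linked to response promoter) pre-incubated 4–6 h at 37 °C, 5% CO2 in medium with 10% charcoal-stripped FBS. Medium replaced with compound-containing screening medium, 22–24 h at 37 °C, then luciferase detection reagent, luminescence read. Multi-point dose-response for EC50; mean ± SEM of at least two separate experiments in triplicate.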

[9] = Toxicity in STZ-induced diabetic retinopathy Brown Norway rat model at 25 mg/kg, ip administered for 1 month starting at 2 weeks post STZ challenge; type: organism-based; conditions: in vivo, 336 h
[10] = target: Voltage-gated inwardly rectifying potassium channel KCNH2 (Homo sapiens, UniProt Q12809); experiment: Inhibition of human ERG stably expressed in CHOK1 cells assessed as tail current amplitude at 0.1 to 10 uM incubated for 5 mins measured after deploarization to +20 mV for 2s followed by 1s pulse to -40 mV with holding potential of -80 mV by Qpatch clamp assay; type: cell-based
Voltage-gated inwardly rectifying potassium channel KCNH2, sequence (Q12809 whole entry): as the sequence (Q12809 whole entry) above
Summary of the method: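 Whole-cell automated patch clamp at room temperature. CHO-K1 cells were detached with trypsin and held in serum-free medium. Intracellular solution was KCl/EGTA/MgATP/HEPES at pH 7.2; extracellular solution was NaCl/KCl/CaCl2/glucose/HEPES at pH 7.4, applied first for 5 min. Compound given at 0.1, 1 and 10 μM in rising order, 5 min each, on the same cell. Percent inhibition taken from tail current before and after compound. E-4031 reference. Run in duplicate.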

Rattus norvegicus = experiment: Protection against STZ-induced diabetic retinopathy Brown Norway rat model assessed as reduction in vascular leakage by measuring retinal vascular permeability at 25 mg/kg, ip administered daily for 4 weeks starting at 2 weeks post STZ challenge measured per mg of total retinal protein by Evan blue dye based assay (reference value: 0.090 +/- 0.015 microg); type: functional
Summary of the method: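 Male Brown Norway rats aged 8 weeks (legend: 7–8 weeks) made diabetic with STZ 55 mg/kg i.p.; blood glucose >350 mg/dl at day 3. Starting 2 weeks after STZ, daily i.p. compound or same-volume vehicle for 4 weeks. Under ketamine/xylazine, Evans blue 30 mg/ml at 1 µl/g given i.v. via femoral vein and circulated 2 h. Perfusion with 1% paraformaldehyde in citrate buffer, pH 4.2, at 37°C. Retina extracted in formamide 18 h at 70°C, ultracentrifuged, A620 read. Dye amount from a standard curve, normalized to total protein. Groups compared by Student's t-test, mean ± SD.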

[11] = Toxicity in STZ-induced diabetic retinopathy Brown Norway rat model assessed as liver weight at 25 mg/kg, ip administered daily for 4 weeks starting at 2 weeks post STZ challenge relative to body weight (reference value: 4.36 +/- 0.37%); type: organism-based; conditions: in vivo
[12] = Half life in human pooled liver microsomes preincubated for 5 mins prior to addition of NADPH-regenerating system and measured up to 60 mins by HPLC-MS/MS analysis; type: ADME, Microsome; conditions: 1 h

Cc1cc(CNc2cccc(C(=O)O)c2)ccc1OCc1ccc(F)cc1
EC50 [1]: 37 nM | Stability [2]: Stable | inhibition at 5 min, 10 µM (hERG (KCNH2)): 10% | Stability [3]: Stable | EC50 [4]: 93 nM | -TdeltaS [5]: -1.65 kcal/mol

COc1ccc(COc2ccc(CNc3cccc(C(=O)O)c3)cc2)cc1
EC50 [1]: 4430 nM | EC50 [6]: > 100000 nM | Activity (661W): Non-Toxic | t1/2 [7]: > 1 h | EC50 [8]: > 100000 nM | Activity [9]: Non-Toxic | inhibition at 5 min, 10 µM (hERG (KCNH2)): 10% | inhibition (INH) [10]: Not Active | Activity (Rattus norvegicus): 0.062 µg | Activity [11]: 4.68% | t1/2 [12]: > 1 h | EC50 [4]: 300 nM | -TdeltaS [5]: 5.71 kcal/mol
